Structures can show the parent of a compound that is named as a salt.
Key:
[1] = tested on: PC-3 cells; assay: IC50 determination, SRB cell density assay, PC-3; assay type: cell-based; details: Homo sapiens
Summary of the method: (§1)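 Cells were seeded in 96-well plates (PC-3 at 3 × 10³, T47D at 5 × 10³) and left overnight. They were exposed 72 h at 37 °C to increasing test compound concentrations with DMSO vehicle, washed, then regrown 48 h in fresh medium. Readout was by SRB: TCA fixation overnight, 0.5% SRB for 20 min, acetic acid washes, dye dissolved in 10 mM Tris, OD at 560 nm. Density was taken relative to untreated cells (100%). Runs were in triplicate, and IC50 came from a four-parameter nonlinear fit.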

[2] = tested on: T47D cells; assay: IC50 determination, SRB cell density assay, T47D; assay type: cell-based; details: Homo sapiens
Summary of the method: as §1

[3] = tested on: GRPR mRNA in PC-3 xenografts; assay: Ex-vivo GRPR mRNA expression in PC-3 xenografts; design: species or system NMRI-Foxn1 nu/nu mice; details: PC-3 xenografts after third cycle of DTX 5 mg/kg; RT-qPCR
Summary of the method: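 PC-3 xenografts came from male nude mice given taxane 5 mg/kg or placebo (polysorbate-80 1:1 in 5% glucose) weekly for 3 weeks, N = 4. After the final SPECT/CT scan, each tumor was halved. One half was processed for GRPR mRNA by RT-qPCR and compared with placebo.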

[4] = tested on: GRPR mRNA in T47D xenografts; assay: Ex-vivo GRPR mRNA expression in T47D xenografts; design: species or system NMRI-Foxn1 nu/nu mice; details: T47D tumors from DXR-treated animals (5 mg/kg, 2 cycles); RT-qPCR
Summary of the method: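 T47D xenografts came from estradiol-supplemented female nude mice given anthracycline 5 mg/kg or placebo weekly for 2 weeks. After the last SPECT/CT scan, each tumor was halved. One half was used for GRPR mRNA by RT-qPCR against placebo.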

[5] = tested on: T47D cells; assay: Sensitivity to GRPR-mediated radionuclide therapy, T47D; assay type: cell-based, human; details: 50 MBq, 1 h, SRB after 6 days
Summary of the method: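 T47D cells were pretreated 72 h with anthracycline or vehicle (0.4% DMSO), then regrown 24 h. Next, 3 × 10⁶ cells were seeded in T25 flasks and the following day exposed 1 h at 37 °C to 50 MBq/ml ¹⁷⁷Lu-labelled GRPR tracer, [¹⁷⁷Lu]Lu-DTPA (specificity control) or medium. Cells were scraped and re-seeded at 4 × 10³ per well, grown 6 days, then read by SRB. Density was taken versus medium-treated cells within each pretreatment group, from three independent experiments in triplicate.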

| IC50 [1] | IC50 [2] | Structure (SMILES) | GRPR mRNA levels in xenografts versus placebo [3] | GRPR mRNA expression in xenografts versus placebo [4] | Cell density relative to medium-treated cells ([5]; DXR-pretreated T47D cells) | Cell density relative to medium-treated cells ([5]; vehicle and DXR pretreated T47D cells) |
| --- | --- | --- | --- | --- | --- | --- |
| 0.0141 ± 0.00372 µM | 0.00094 ± 0.00039 µM | CC(=O)O[C@@]12CO[C@@H]1C[C@H](O)[C@@]1(C)C(=O)[C@H](O)C3=C(C)[C@@H](OC(=O)[C@H](O)[C@@H](NC(=O)OC(C)(C)C)c4ccccc4)C[C@@](O)([C@@H](OC(=O)c4ccccc4)[C@H]21)C3(C)C [DTX, anhydrous docetaxel] | similar |  |  |  |
|  | 0.0223 ± 0.00704 µM | COc1cccc2c1C(=O)c1c(O)c3c(c(O)c1C2=O)C[C@@](O)(C(=O)CO)C[C@@H]3O[C@H]1C[C@H](N)[C@H](O)[C@H](C)O1 [DXR, doxorubicin hydrochloride] |  | increased GRPR mRNA expression |  |  |
|  |  | O=C([O-])CN(CCN(CC(=O)[O-])CC(=O)[O-])CCN(CC(=O)[O-])CC(=O)[O-].[177Lu+3] [[^177Lu]Lu-DTPA] |  |  | slightly higher compared to the other conditions | no effect was observed |

— article PMC12316622 (EJNMMI Research, 2025)
